The test system of assay [1] is Oocyte. Nature of the assay: Activation of rat GABA alpha-1-beta-2-gamma-2 receptor expressed in xenopus oocytes assessed as potentiation of GABA-induced chloride current at 100 uM after 90 secs by two […] electrode voltage clamp assay. It is filed as cell-based. Put shortly: (§1)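 Rat α1, β2, γ2S cRNAs (1:1:10) injected into collagenase-defolliculated Xenopus oocytes, stored at 18 °C in ND96, recorded on days 1–5. Two-microelectrode voltage clamp at −70 mV. Bath: 90 mM NaCl, 1 mM KCl, 1 mM MgCl2, 1 mM CaCl2, 5 mM HEPES, pH 7.4. Cells with maximal currents > 3 μA discarded. Solutions delivered by automated fast perfusion.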

For assay [2], the system named is Oocyte. Nature of the assay: Activation of rat GABA alpha-1-beta-2-gamma-2 receptor expressed in xenopus oocytes assessed as potentiation of chloride current at 100 uM after 90 secs by two […] electrode voltage clamp assay. Type of assay: cell-based. Put shortly:
as §1

In assay [3] the test system is Oocyte. As to the kind of experiment: Activation of rat GABA alpha-1-beta-2-gamma-2 receptor expressed in xenopus oocytes assessed as potentiation of GABA-induced chloride current at 300 uM after 90 secs by two […] electrode voltage clamp assay. It is filed as cell-based. Put shortly:
as §1

Assay [4] can be described thus: (§2) Activation of rat GABA alpha-1-beta-2-gamma-2 receptor expressed in xenopus oocytes assessed as potentiation of GABA-induced chloride current after 90 secs by two […] electrode voltage clamp assay. Type of assay: cell-based. The following applies: Oocyte. Put shortly:
(§3)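 Xenopus oocytes injected with rat α1, β2, γ2S cRNAs (1:1:10), kept at 18 °C in ND96, recorded days 1–5. Two-electrode voltage clamp at −70 mV in bath containing 90 mM NaCl, 1 mM KCl, 1 mM MgCl2, 1 mM CaCl2, 5 mM HEPES, pH 7.4. Compound (1–300 μM) preapplied 90 s, then coapplied with GABA EC5–10 by fast perfusion. Values n = 3.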

Assay [5] has as its system Oocyte. The assay is described as §2. Type of assay: cell-based. Put shortly:
as §3

Assay [6] relates to Oocyte. As to the kind of experiment: Activation of rat GABA alpha-1-beta-2-gamma-2 receptor expressed in xenopus oocytes assessed as potentiation of GABA-induced chloride current at 300 uM after 90 secs by two […] electrode voltage clamp assay relative to control in presence of flumazenil. It is filed as cell-based. Put shortly:
as §1

Assay [7] is described as follows: Displacement of [3H]-flumazenil from GABAA receptor. In general terms: Displacement assays read how much labelled ligand stays bound in the presence of the test substance.
Assay [8] concerns Oocyte. Nature of the assay: Activation of rat GABA alpha-1-beta-2-gamma-2 receptor expressed in xenopus oocytes assessed as potentiation of GABA-induced chloride current at 100 uM after 90 secs by two […] electrode voltage clamp assay in presence of 1 uM Diazepam. It is filed as cell-based. Put shortly:
as §1

Active and inactive are the calls of the source. No cut-off for these calls is given here.

As for `O=C(/C=C/C=C/c1ccc2c(c1)OCO2)N1CCCC1`, the Activity in assay [1] was -29%. In assay [2], the outcome was inactive.

In the case of `CC(C)CNC(=O)/C=C/C=C/c1ccc2c(c1)OCO2`, the Activity in assay [1] is -10%. The outcome in assay [2] was inactive.

With `O=C(CCCC/C=C/c1ccc2c(c1)OCO2)N1CCCCC1`, the Activity in assay [1] stood at 32%. Moreover, in assay [2], the outcome was inactive.

`O=C(/C=C/C=C/c1ccc2c(c1)OCO2)N1CCCCC1` [PIPERINE]: the Activity was 226% in assay [1]; 302% in assay [3]; “Dose-dependent effect” in assay [5]; 334% in assay [6]; 391% in assay [8]. The EC50 (in general, the midpoint of the concentration-response curve) in assay [4] was determined as 52 µM. The result in assay [2] was inactive. Also, the IC50 – broadly, the concentration that inhibits the measured activity by half – in assay [7] was found to be 1200 µM.

Turning to `O=C(/C=C/CCc1ccc2c(c1)OCO2)N1CCCCC1` [PIPERANINE], the results for the Activity in assay [1], in assay [3] and in assay [5] were 138%, 187% and “Dose-dependent effect”, respectively. Besides, the concentration giving a half-maximal response (EC50) in assay [4] stood at 56 µM. Moreover, in assay [2], the result was inactive.

The values above are taken from ChEMBL document CHEMBL1154897, “HPLC-based activity profiling: discovery of piperine as a positive GABA(A) receptor modulator targeting a benzodiazepine-independent binding site” (J Nat Prod, 2010).
